Only some compounds are listed: those with a hit (about 3% of all), similar ones and a draw of the others.
SENP6 inh: SENP6 protease inhibitors, primary screen, biochemical, luminescence, uHTS. Sentrin-specific protease 6 (Homo sapiens), Q9GZR1. inhibition, % at 10 µM. Recombinant SENP6 catalytic domain, aminoluciferin luminescence. AID 2599, 2010. 1.8% of 330,000 active;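 active = inhibition above about 50% at the single tested dose, limit read from the data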;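 note: plate controls were DMSO wells with enzyme for no effect and DMSO wells lacking enzyme for full effect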
Apaf1 inhib: inhibitors of human Apaf-1 apoptosome, primary screen, biochemical, DEVD-Rh110 fluorescence, uHTS; Apoptotic protease-activating factor 1 (Homo sapiens), O14727; reconstituted apoptosome caspase-3 activity; 0.71% of 330,000 active; inhibition, % at 20 µM; active = inhibition of at least 40% at 20 µM;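 note: plate controls were DMSO wells for no effect and DEVD-CHO caspase inhibitor wells for full effect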
Target sequence (O14727 whole entry, looked up): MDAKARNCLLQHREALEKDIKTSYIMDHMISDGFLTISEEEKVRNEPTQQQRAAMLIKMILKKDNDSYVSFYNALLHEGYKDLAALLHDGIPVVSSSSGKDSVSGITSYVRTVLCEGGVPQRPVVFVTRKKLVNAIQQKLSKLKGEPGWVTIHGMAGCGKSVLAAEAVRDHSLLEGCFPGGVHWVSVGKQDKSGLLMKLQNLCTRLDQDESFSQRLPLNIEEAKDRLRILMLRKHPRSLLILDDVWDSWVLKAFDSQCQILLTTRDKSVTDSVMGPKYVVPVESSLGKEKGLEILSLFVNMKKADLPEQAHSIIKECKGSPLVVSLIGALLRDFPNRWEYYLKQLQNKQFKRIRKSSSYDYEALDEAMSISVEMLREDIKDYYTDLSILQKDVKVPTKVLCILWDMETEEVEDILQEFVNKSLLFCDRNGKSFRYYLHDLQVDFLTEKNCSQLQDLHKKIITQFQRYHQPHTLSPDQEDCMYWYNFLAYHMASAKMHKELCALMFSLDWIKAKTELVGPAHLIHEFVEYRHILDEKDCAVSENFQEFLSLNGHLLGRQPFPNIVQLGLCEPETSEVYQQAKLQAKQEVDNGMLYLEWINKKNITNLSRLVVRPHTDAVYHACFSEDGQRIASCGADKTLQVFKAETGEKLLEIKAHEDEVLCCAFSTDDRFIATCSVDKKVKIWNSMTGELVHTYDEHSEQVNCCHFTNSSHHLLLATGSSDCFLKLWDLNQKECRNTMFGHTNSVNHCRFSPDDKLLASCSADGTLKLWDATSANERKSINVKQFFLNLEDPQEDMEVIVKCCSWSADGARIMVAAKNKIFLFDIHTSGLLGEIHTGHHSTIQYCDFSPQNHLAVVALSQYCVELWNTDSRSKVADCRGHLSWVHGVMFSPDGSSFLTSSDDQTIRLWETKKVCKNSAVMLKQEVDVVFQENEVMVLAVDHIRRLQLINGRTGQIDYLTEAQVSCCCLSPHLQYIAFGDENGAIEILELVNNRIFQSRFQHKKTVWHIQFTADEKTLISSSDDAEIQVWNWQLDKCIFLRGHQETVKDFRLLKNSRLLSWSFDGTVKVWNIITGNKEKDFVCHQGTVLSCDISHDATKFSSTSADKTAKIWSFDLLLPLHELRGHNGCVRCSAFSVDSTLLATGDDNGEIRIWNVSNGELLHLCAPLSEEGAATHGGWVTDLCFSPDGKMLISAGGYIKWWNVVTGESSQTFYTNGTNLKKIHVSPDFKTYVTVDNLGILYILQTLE
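Material: cell-free apoptosome with Apaf-1, procaspase-3 and caspase-9; Buffer or medium: Hepes pH 7.5 with detergent and BSA; Reagent: cytochrome c trigger plus (Z-DEVD)2-Rh110 caspase-3 substrate; Times: compound with Apaf-1, dATP, procaspase-3 30 min, then 50 min reaction, room temperature; Technique: Rh110 fluorescence intensity.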
SENP8 block-1: human SENP8 protease inhibitors, primary screen, biochemical, fluorescence, Nedd8 protein substrate, uHTS. Sentrin-specific protease 8 (Homo sapiens), Q96LD8. recombinant SENP8. inhibition, % at 20 µM. 0.64% of 360,000 active. AID 602440, 2012; in the data active = inhibition mostly above about 40%, no sharp cut-off; inactive = mostly below about 27%
SENP7 block: SENP7 protease inhibitors, primary screen, biochemical, luminescence, uHTS | Sentrin-specific protease 7 (Homo sapiens), Q9BQF6 | recombinant SENP7, Z-RLRGG-aminoluciferin luminescence, 40 min | inhibition, % at 5 µM | 1.5% of 330,000 active | AID 434973, 2010;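 active = inhibition above about 50% at the single test dose, limit read from the data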;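 note: plate controls were DMSO with enzyme for no effect and no enzyme buffer wells for full effect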
UBC13 inh: UBC13 polyubiquitin chain formation inhibitors, primary screen, biochemical, TR-FRET, uHTS | Ubiquitin-conjugating enzyme E2 N (Homo sapiens), P61088 | inhibition, % at 20 µM | 0.47% of 330,000 active | AID 485273, 2010; in the data active = inhibition above about 45%, passing the limit was not always enough
SENP8 block-2: SENP8 protease inhibitors, primary screen, biochemical, luminescence; inhibition, % at 10 µM; 1.2% of 330,000 active; purified SENP8, Z-RLRGG-aminoluciferin cleavage; Sentrin-specific protease 8 (Homo sapiens), Q96LD8; AID 2540, 2010; in the data active = inhibition above about 50%
SENP8 conf: SENP8 protease inhibitors, retest, confirmation, biochemical, luminescence, single concentration; shares compounds with SENP7 block; Recombinant SENP8, Z-RLRGG-aminoluciferin luminescence, 60 min; inhibition, % at 12.5 µM; 40% of 6,200 active;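 active = mean inhibition across replicates above about 50%, limit read from the data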
SENP6 conf: SENP6 protease inhibitors, confirmation, biochemical, luminescence, single concentration | recombinant SENP6, Z-RLRGG-aminoluciferin luminescence | inhibition, % at 12.5 µM | shares compounds with SENP7 block | 58% of 6,200 active
SENP7 conf: SENP7 protease inhibitors, retest, confirmation, biochemical, luminescence, single concentration; inhibition, % at 12.5 µM; recombinant SENP7, Z-RLRGG-aminoluciferin luminescence, 40 min; shares compounds with SENP7 block; 69% of 6,200 active
Casp3 select: caspase-3 protease inhibitors, confirmation, selectivity assay for SENP inhibitor project, biochemical, single concentration. inhibition, % at 12.5 µM. AID 488918, 2010. purified caspase-3, Z-DEVD-aminoluciferin luminescence, 60 min. 60% of 6,200 active. shares compounds with SENP7 block;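 active = mean inhibition above about 50%, limit read from the data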;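 note: plate controls were enzyme with DMSO for no effect and wells without caspase-3 for full effect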
SENP luc ctr: luminescence interference (SENP counter-screen); Pre-incubated SENP8/Z-RLRGG-aminoluciferin, luciferase luminescence interference; inhibition, % at 12.5 µM; shares compounds with SENP7 block; AID 488919; 39% of 6,200 active;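 active = mean inhibition above about 50% when retested at one dose, limit read from the data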;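 note: plate controls were DMSO wells with completed reaction for no effect and substrate without enzyme for full effect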
* marks the source's active call; other numbers are inactive results; i = inactive; · = no result shown.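 Rule for the calls, unless noted: active = mean inhibition above about 50% in the one-dose retest (limit read from the data); inactive = the rest.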

SMILES	SENP6 inh	Apaf1 inhib	SENP8 block-1	SENP7 block	UBC13 inh	SENP8 block-2	SENP8 conf	SENP6 conf	SENP7 conf	Casp3 select	SENP luc ctr
Cc1ccc(-c2nc3cc(NC(=O)C(C)C)ccc3o2)cc1C	95*	20	-280	98*	7	92*	5	23	12	77*	3
COc1cc(/C=C2/SC(=O)NC2=O)ccc1OC(=O)c1ccco1	88*	2	-15	85*	-11	82*	58*	74*	24	61*	22
COc1ccc(S(=O)(=O)N2CCOCC2)cc1NC(=O)COC(=O)c1ccc([N+](=O)[O-])s1	53*	30	37	33	-14	67*	-6	83*	35	3	3
Cc1ccc(Nc2nc(=O)c3cc([N+](=O)[O-])ccc3s2)cc1	-9	-15	33	-4	-1	0	·	·	·	·	·
Cc1csc(NC(=O)c2sccc2C)n1	95*	2	-11	96*	0	91*	95*	95*	101*	98*	94*
Cc1cc(C)nc(Nc2nc3ccccc3o2)n1	-16	-1	15	-7	-2	-2	·	·	·	·	·
CC1CCCCC1NC(=O)C(Cc1ccccc1)NS(=O)(=O)c1cccs1 (stereo not given)	-2	-15	-6	0	9	4	·	·	·	·	·
N/C(=N\OC(=O)Nc1ccccc1)c1ncc(C(F)(F)F)cc1Cl	50*	-5	20	7	2	29	52*	47	77*	69*	57*
O=C(NCc1ccccc1)c1cc(C2CCCN(S(=O)(=O)c3cccs3)C2)on1 (stereo not given)	·	·	10	·	·	·	·	·	·	·	·
CCOc1ccc(OCc2ccc(C(=O)NN=Cc3ccc[nH]3)cc2)cc1	93*	1	-338	93*	0	71*	-1	0	3	16	29
O=C(/C=C\Nc1ccc(Br)cc1)c1cccnc1	83*	6	-383	66*	-4	57*	66*	64*	83*	71*	41
Cc1ccc(NC(=O)C2(C)CCN2C(=O)CCC2CCCC2)cc1C (stereo not given)	·	·	15	·	·	·	·	·	·	·	·
Cc1ccc(NC(=O)Nc2cccc([N+](=O)[O-])c2)cc1F	-12	1	4	-4	10	-15	·	·	·	·	·
COc1cccc(C(=O)N2CCC[C@@H]2C(=O)N2CCC[C@H]2C(=O)NCc2ccncc2)c1	·	·	6	·	·	·	·	·	·	·	·
Oc1cccc(-c2nc3ccccc3s2)c1	96*	17	-142	95*	9	92*	-23	95*	102*	87*	95*
O=C1Nc2ccccc2N(O)N1c1cc(-c2cccc(Cl)c2)no1	39	-88	12	60*	-5	58*	83*	80*	93*	88*	81*
CCOc1ccc(OCCn2nnc3ccccc3c2=O)cc1	69*	7	-5	67*	16	58*	36	60*	89*	81*	50*
COc1ccccc1-c1coc2cc(O)cc(O)c2c1=O	-18	-2	17	0	11	-3	·	·	·	·	·
COc1ccc(/C=C/c2nc3ccccc3c(=O)o2)cc1	90*	7	-329	78*	0	84*	71*	71*	83*	63*	65*
Clc1ccc2nc3c4ccccc4cnn3c2c1	99*	1	-356	98*	31	95*	94*	94*	101*	92*	24
c1csc(-c2nc(N3CCCCC3)no2)c1	66*	3	-289	61*	15	53*	-18	43	84*	52*	4
CN(C)c1oc(-c2ccccc2)nc1C#N	11	-11	-311	17	14	-1	·	·	·	·	·
COCCn1c(N)c(C(=O)NCc2cccs2)c2nc3ccccc3nc21	84*	95*	-280	64*	21	87*	-8	3	-4	3	-4
COC(=O)[C@]12CCCCC=C1N(CCC1=CCCCC1)C(=O)[C@H](CC(=O)N1CCCCC1)C2	·	·	9	·	·	·	·	·	·	·	·
CC1(C(=O)NS(=O)(=O)c2cccc(F)c2)CCN1C(=O)c1ccccc1 (stereo not given)	·	·	7	·	·	·	·	·	·	·	·
SMILES	SENP6 inh	Apaf1 inhib	SENP8 block-1	SENP7 block	UBC13 inh	SENP8 block-2	SENP8 conf	SENP6 conf	SENP7 conf	Casp3 select	SENP luc ctr
Cc1ccc(CSc2ccc(-c3cccs3)nn2)cc1	25	5	16	69*	-4	8	12	12	6	13	6
CCOC(=O)NNc1ccc2nonc2c1[N+](=O)[O-]	64*	96*	·	12	-82	61*	66*	80*	42	30	6
O=C(Nc1ccn(Cc2ccccc2F)n1)c1ccc(COc2cccc(Br)c2)cc1	97*	17	13	14	-1	88*	-24	90*	103*	56*	97*
O=C(Nc1cccc(Cl)c1)Nc1ccc2c(c1)OCO2	83*	9	23	75*	0	61*	28	77*	94*	56*	21
C(=N\Nc1ccccn1)/c1ccc(N2CCOCC2)cc1	19	-9	-207	48	-5	33	·	·	·	·	·
CCc1ccccc1N1C(=O)C2CC=CCC2C1=O (stereo not given)	-11	-6	18	0	5	-9	·	·	·	·	·
CS(=O)(=O)Nc1cccc(NC(=O)c2cccc3c(-c4ccc(F)c(F)c4)coc23)c1	·	·	-1	·	·	·	·	·	·	·	·
CC(=O)Nc1cccc(-c2ccnc3c2CC(C(=O)NCc2ccc(N(C)C)cc2)O3)c1 (stereo not given)	·	·	-2	·	·	·	·	·	·	·	·
CCOC(=O)C1(C)CCCN(C(=O)Cc2ccc3ccccc3c2)C1 (stereo not given)	·	·	11	·	·	·	·	·	·	·	·

Source: PubChem BioAssay (Sanford-Burnham Center for Chemical Genomics)
